This is a sample that favours compounds with a hit; in the whole collection about 3.9% have one here.
HCV core dimer: inhibitors of HCV core protein dimerization, primary screen, biochemical, TR-FRET, high-throughput. TR-FRET GST/Flag-core106 dimerization, 1536-well. inhibition, % at 5 µM. 300,000 tested, 0.33% active;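 active = inhibition above the mean of all tested compounds plus 3 SD, set per screening campaign, cut at about 45% in these data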
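Assay system – GST-tagged and Flag-tagged HCV core protein residues 1-106 · Quantity – core106 proteins, GST 13.5 nM and Flag 17 nM · Benchmarks – unlabelled core106 and no-GST-core106 wells · Read-out basis – percent inhibition of core106 dimerization signal · Detection – time-resolved FRET, ex 340 nm, em 617 and 671 nm · Schedule – 4 h at 22.5 °C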
HSF1 inhib: HSF1 inhibitors in luciferase reporter cells, primary screen, cell-based, NIH3T3, luminescence; NIH3T3-HGL HSE-luciferase, MG132-induced, luminescence 8 h; hits give low values; activity change, negative = inhibition, % at 7.5 µM (by protocol); 300,000 tested, 0.77% active;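 active = more than half of replicate wells show activity change below -50%, luminescence cut by over half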;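 note: luciferase reports HSF-1 transcriptional activity via heat shock element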
HCV NS3 hel inh: inhibitors of HCV NS3 helicase, primary screen, biochemical, Cy5 molecular beacon fluorescence | Hepatitis C virus NS3 helicase | NS3 helicase DNA unwinding | inhibition, % at 10.9 µM | 290,000 tested, 0.56% active | AID 1800, 2009;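 active = inhibition above the mean of all tested compounds plus 3 SD, set per campaign, cut at about 35% in these data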
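Assay system: hepatitis C virus NS3 helicase domain fragment enzyme. Also added: annealed dual-labelled DNA beacon duplex, ATP-started. Timing: 1 h reaction at 25 °C, ATP-initiated. Technique: Cy5 fluorescence at 0 and 60 min, beacon hairpin quenching. Evaluation: % inhibition of unwinding. Replication: one well per compound.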
HSP90 inh: HSP90 inhibitors, primary screen, cell lysate, luminescence | Heat shock protein HSP 90 (rabbit reticulocyte lysate; luciferase refolding) | Rabbit reticulocyte lysate, luciferase refolding luminescence, 3 h | inhibition, % at 5.6 µM | 290,000 tested, 0.91% active | AID 1789, 2009;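 active = inhibition above the screen-wide mean plus 3 SD, computed separately per campaign, cut at about 16% in these data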;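 note: inhibitors lower the luminescence because luciferase stays unfolded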
HSF-1 act: HSF-1 activators, primary screen, NIH3T3-HGL cells, MG132 stress, luminescence, single point. NIH3T3-HGL HSF-1 luciferase reporter, 8 h; 100% = twice DMSO control signal. activation, % at 9 µM. 300,000 tested, 1.7% active. AID 504408, 2011;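 active = mean replicate activation of at least 50% with a set share of replicates each reaching 50%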
FID counter: compounds displacing fluorescent DNA intercalator, primary screen, artefact control for HCV NS3 helicase inhibitor project, biochemical, FID fluorescence | DNA fluorescent intercalator displacement | inhibition, % at 7.9 µM | 290,000 tested, 0.17% active | AID 1845, 2009; in the data active = inhibition above about 37%;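 note: higher means more ethidium bromide displaced from hairpin DNA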
A number is an active result; 0 = inactive; ? = inconclusive; - = no result shown.

SMILES | HCV core dimer | HSF1 inhib | HCV NS3 hel inh | HSP90 inh | HSF-1 act | FID counter
CC(C)=C1SC(N2CCN(c3cccc(Cl)c3)CC2)=NC1=O | 0 | 0 | 0 | 0 | 0 | 0
Brc1ccc(OCCOc2cccc3cccnc23)cc1 | 0 | 0 | 0 | 0 | 67 | 0
COc1ccc(NCc2nnc(SCC(=O)Nc3cc(C(F)(F)F)ccc3Cl)o2)cc1 | 0 | -60 | 0 | 0 | 0 | 0
Cc1ccc(S(=O)(=O)N2CCCCC2C)cc1[N+](=O)[O-] (stereo unspecified) | 0 | 0 | 0 | 16 | 0 | 0
c1csc(-c2nc(NCCCN3CCOCC3)c3ccccc3n2)c1 | 0 | 0 | 0 | 0 | 0 | 61
O=C(Nc1ncc(Cc2cccc(Cl)c2Cl)s1)C1CCCO1 (stereo unspecified) | 0 | 0 | 0 | 0 | 58 | 0
COc1ccc(C(=O)C(CCC(CNC(C)(C)C)C(=O)c2ccc(OC)cc2)CNC(C)(C)C)cc1 (stereo unspecified) | 0 | 0 | 0 | 0 | 0 | 43
CCN(CC)CCC(=O)N1c2ccccc2CCc2ccc(NC(=O)OC)cc21 | 0 | 0 | 0 | 0 | 0 | 0
CCOC(=O)CNC(=O)CSc1nnc(C)c(=O)[nH]1 | 0 | -81 | 0 | 0 | 0 | 0
Cn1nnnc1Sc1ncnc2scc(-c3ccc(F)cc3)c12 | 0 | 0 | 0 | 0 | 62 | 0
CN1c2ccccc2C(O)=C(C(=S)Nc2ccc(Cl)cc2)S1(=O)=O | 0 | 0 | 0 | 0 | 60 | 0
O=C(CC(=O)c1ccccc1[N+](=O)[O-])c1ccccc1 | 0 | -70 | - | - | 0 | -
CC1CCN(CC(=O)Nc2ccc(S(=O)(=O)NC3CC3)cc2)CC1 | 0 | -65 | 0 | 0 | 0 | 0
Cc1ccc(N(C(=O)C2CCCO2)C2C=CS(=O)(=O)C2)cc1Cl (stereo unspecified) | 0 | 0 | 0 | 0 | 0 | 0
COc1ccc(-c2nn(-c3ccccc3)cc2CNC(=O)c2cccc([N+](=O)[O-])c2)cc1 | 0 | - | 0 | 0 | - | 0
NC(=O)c1ccsc1NC(=O)COc1ccccc1 | 0 | 0 | 0 | 0 | 69 | 0
Cc1ccc(OCCC(=O)OCC(=O)Nc2ccc3[nH]c(=O)[nH]c3c2)cc1 | 0 | 0 | - | - | 0 | -
O=C(c1cccc(C(F)(F)F)c1)N1CCCC1 | 0 | 0 | 0 | 0 | 0 | 0
O=C(NC1CCCC1)C1CCCN1C(=O)Oc1ccccc1 (stereo unspecified) | 0 | 0 | 0 | 0 | 0 | 0
CN(C)CCCNc1nc(-c2ccccc2)nc2ccccc12 | 0 | 0 | 0 | 0 | 0 | 58
O=C(NCc1nnc(SCC(=O)N2CCN(c3ccccc3)CC2)o1)c1ccc(F)cc1 | 0 | 0 | 0 | 0 | 0 | 0
CC(=O)c1cccc(NC(=O)c2ccc([N+](=O)[O-])o2)c1 | 0 | 0 | - | - | 55 | -
Cc1ccc(N(CCCCN2C(=O)c3ccccc3C2=O)C(=O)c2cccc([N+](=O)[O-])c2)cc1 | 0 | 0 | 0 | 0 | 70 | 0
CCN1C(=O)CS/C1=N\S(=O)(=O)c1ccc(Cl)cc1 | 0 | 0 | 0 | 0 | 0 | 0
Cc1ccc(/C=N/Nc2ccc3ccccc3n2)o1 | 0 | - | 0 | 0 | - | 0
SMILES | HCV core dimer | HSF1 inhib | HCV NS3 hel inh | HSP90 inh | HSF-1 act | FID counter
COc1ccc(CN2C(=NC(=O)CCC3CCCC3)SC3CS(=O)(=O)CC32)cc1 (stereo unspecified) | 0 | -71 | 0 | 0 | 0 | 0
O=C(O)/C=C/C(=O)c1ccc2c(c1)CCc1ccccc1-2 | 0 | 0 | - | - | 175.2 | -
CC(/C=N/NC(=O)c1cccc(F)c1)=C\c1ccccc1 | 0 | 0 | 0 | 0 | 83 | 0
Cc1c(NS(=O)(=O)c2cc(C(=O)NCc3ccco3)cc(Cl)c2Cl)c(=O)n(-c2ccccc2)n1C | 0 | 0 | - | - | 0 | -
O=C(CO/N=C/c1ccccc1)N1c2ccccc2Oc2ccccc21 | 0 | 0 | 0 | 16 | 0 | 0
Nc1ccc(O)c(-c2nc3ccccc3s2)c1 | 82 | 0 | 0 | 0 | 0 | 0
CCN(CC(=O)NCc1ccc(F)cc1)C(=O)c1ccc(C)o1 | 0 | 0 | 0 | 0 | 0 | 0
Cc1ccc(C(=O)/C=C/Nc2cccc([N+](=O)[O-])c2)o1 | 0 | 0 | 0 | 0 | 59 | 0
COc1ccc(S(=O)(=O)Nc2ccc3c(c2)CCC3)cc1 | 0 | 0 | 0 | 0 | 0 | 0
COc1ccc(-c2ccc(SCC(=O)NC3CCCC3)nn2)cc1OC | 0 | 0 | 0 | 0 | 0 | 0
O=C(Nc1ccc2c(c1)CCC2)c1ccccc1Br | 0 | 0 | 0 | 0 | 54 | 0
COc1ccc2nc(Sc3c([N+](=O)[O-])nc(C)n3Cc3ccccc3)[nH]c2c1 | 0 | 0 | 0 | 0 | 107 | 0
CCCCN(C(=O)c1cccc(-n2cccc2)c1)c1c(N)n(Cc2ccccc2)c(=O)[nH]c1=O | 48 | 0 | - | - | 0 | -
O=C(c1ccccc1Sc1cccc2ccccc12)N1CCOCC1 | 0 | 0 | 0 | 0 | 0 | 0
O=c1c2ccccc2[nH]c(=S)n1CCc1ccccc1 | 0 | 0 | 0 | 0 | 0 | 0
Cc1ccccc1Nc1nc(N)nc(COC(=O)CCNS(=O)(=O)c2ccccc2)n1 | 0 | 0 | - | - | 0 | -
O=C(Nc1ccc2c3c(cccc13)CC2)c1ccco1 | 0 | 0 | 0 | 0 | 0 | 0
COc1ccc(Nc2ncnc3c2oc2ccccc23)cc1 | 0 | 0 | 0 | 0 | 56 | 0
CCc1ccc(/C=C/C(=O)c2ccc(N3CCOCC3)cc2)cc1 | 0 | 0 | 0 | 0 | 55 | 0
Cc1cc(NC(=O)CSc2nc3ccccc3cc2C#N)no1 | 0 | 0 | 0 | 0 | ? | 0
S=c1sc2c(Cl)ncnc2n1-c1ccccc1 | - | 0 | 0 | 0 | 565 | 0
CC(=O)OC(C)C(=O)NS(=O)(=O)c1ccc(C)cc1 (stereo unspecified) | 0 | 0 | 0 | 0 | 70.7 | 0
C=CCN1C(=O)c2ccc(C(=O)N3CCN(S(=O)(=O)c4cccc(F)c4)CC3)cc2C1=O | 0 | 0 | - | - | 0 | -
O=C1Cn2c(nc3ccccc32)N1c1cccc(C(F)(F)F)c1 | 0 | 0 | 0 | 0 | 0 | 0
O=c1[nH]c(SCc2cccc(F)c2)nc2c1CCCC2 | 0 | 0 | 0 | 0 | 63 | 0
CC(C)N=c1scc(-c2ccco2)n1/N=C/c1ccc(O)c(O)c1 | 0 | - | 0 | 0 | - | 0

High-throughput results from PubChem BioAssay.
